The text below walks through data of ChEMBL document CHEMBL2163310, “Critical effect of peptide cyclization on the potency of peptide inhibitors against Dengue virus NS2B-NS3 protease” (J Med Chem, 2012).

Data set [1] is described as follows: Inhibition of Dengue Virus 2 NS2B-NS3 protease using Benzoyl-Nle-Lys-Arg-Arg-AMC as substrate incubated for 3 mins prior to substrate addition by fluorimetric analysis. Further details: species or system dengue virus type 2. The gist of the method: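 Ki by Dixon plot (1/v vs inhibitor) at 33 and 66 μM substrate. Fluorescence ex 356/em 438 nm; triplicate means.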

Data set [2] can be described thus: Chemical stability at 16. 7 uM measured every 30 mins of 2.5 hrs in presence of Dengue Virus 2 NS2B-NS3 protease. The data set is classed as physicochemical.
The nature of data set [3]: Drug degradation assessed as compound activity lost at 6.7 uM measured every 30 mins of 2.5 hrs in presence of Dengue Virus 2 NS2B-NS3 protease. The data set is classed as physicochemical. The settings on record: Dengue virus 2, Dengue virus 2 NS2B-NS3 protease; read-out: Drug degradation.
Data set [4] in a line: Drug degradation assessed as compound activity lost at 3.3 uM measured every 30 mins of 2.5 hrs in presence of Dengue Virus 2 NS2B-NS3 protease. It is filed as physicochemical. The settings on record: Dengue virus 2, Dengue virus 2 NS2B-NS3 protease; read-out: Drug degradation.
Data set [5] is described as follows: Inhibition of trypsin using N-benzoyl-DL-arginine-p-nitroanilide as substrate by […] analysis.
The nature of data set [6]: Chemical stability assessed as compound remaining after 4 hrs in presence of trypsin. It is filed as physicochemical. The settings on record: read-out: Stability. In a few lines:
(§1)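 Peptide incubated with trypsin in 0.05 M Tris-HCl pH 7.8, 20 mM CaCl2 at 37 °C, or with cathepsin S in 50 mM NaAc pH 4.5, 25 mM NaCl, 5 mM DTT at room temperature. Digests analysed on HPLC C18 analytical column for remaining intact peptide.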

Data set [7] in a line: Chemical stability assessed as compound remaining after 4 hrs in presence of cathepsin S. The data set is classed as physicochemical. The gist of the method: as §1
For the next data set, the system named is dengue virus type 2. Nature of the data set: Inhibition of Dengue Virus 2 NS2B-NS3 protease using Benzoyl-Nle-Lys-Arg-Arg-AMC as substrate at 167 uM incubated for 3 mins prior to substrate addition by fluorimetric analysis. In a few lines: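 Enzyme preincubated with inhibitor for 3 min at 37 °C before adding Bz-Nle-Lys-Arg-Arg-AMC substrate. Residual activity read by fluorescence, excitation 356 nm, emission 438 nm. Triplicate measurements averaged.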

A short description of data set [8]: Chemical stability after 30 mins in presence of trypsin. The data set is classed as physicochemical. The following applies: isolated protein, 0.5 h. The gist of the method:
as §1

Activity calls are given as the source filed them. No cut-off for these calls is given here. Positions of bridges follow the written chain, without caps; N, C: chain ends. Residues, ends and D or L forms follow the SMILES beside them. Bounds are passed on as bounds.

`CC(C)C[C@@H]1NC(=O)[C@H](CCCCN)NC(=O)[C@H](Cc2ccc(O)cc2)NC(=O)CNC(=O)[C@@H]2CSSC[C@H](NC1=O)C(=O)N[C@@H](Cc1cnc[nH]1)C(=O)N1C[C@H](O)C[C@H]1C(=O)N[C@H](C(=O)O)CSSC[C@H](NC(=O)[C@@H](NC(=O)CNC(=O)[C@@H](N)CC(N)=O)C(C)C)C(=O)N2` returned a Ki in [1] of 9 µM.
Same read-out and setting: the figure for `CC(C)C[C@@H]1NC(=O)[C@H](CCCCN)NC(=O)CNC(=O)CNC(=O)[C@@H](N)CSSC[C@@H](C(=O)O)NC1=O` (H-CGGKLC-OH; disulfide 1-6) is 15.1 µM; for `CC(C)C[C@@H]1NC(=O)CNC(=O)[C@H](Cc2ccc(O)cc2)NC(=O)CNC(=O)[C@@H](N)CSSC[C@@H](C(=O)O)NC1=O` (H-CGYGLC-OH; disulfide 1-6) it is more than 100 µM.
On the same count and under the same terms, the figure for `NCCCC[C@@H]1NC(=O)[C@H](Cc2ccc(O)cc2)NC(=O)CNC(=O)[C@@H](N)CSSC[C@@H](C(=O)O)NC(=O)CNC1=O` (H-CGYKGC-OH; disulfide 1-6) is 12 µM; for `N=C(N)NCCC[C@@H]1NC(=O)[C@H](CCCCN)NC(=O)[C@H](Cc2ccc(O)cc2)NC(=O)CNC(=O)[C@@H](N)CSSC[C@@H](C(=O)O)NC1=O` (H-CGYKRC-OH; disulfide 1-6) it is 5 µM.
On to `C[C@@H]1NC(=O)CNC(=O)[C@H](CO)NC(=O)[C@H](CCCCN)NC(=O)[C@H](CCCNC(=N)N)NC(=O)C(CCCCN)NC(=O)CNC1=O` (single isomer, unassigned), for which the Stability result in [2] is recorded as “Stable”. In data set [1], this compound returned a Ki of 11.3 µM.
Consider `N=C(N)NCCC[C@@H]1NC(=O)C(CCCCN)NC(=O)CNC(=O)[C@@H](N)CSSC[C@@H](C(=O)O)NC(=O)[C@H](CO)NC(=O)[C@H](CCCCN)NC1=O` (single isomer, unassigned), for which the metabolised at 2.5 h, 6.7 µM in [3] came out at 50%. In addition, the metabolised at 2.5 h, 3.3 µM in data set [4] turned out to be 50%. Besides, the Ki in data set [1] was 1.4 µM; in data set [5], more than 100 µM.
With `CC(C)C[C@@H]1NC(=O)[C@H](CCCCN)NC(=O)[C@H](CCCNC(=N)N)NC(=O)C(CCCCN)NC(=O)CNC(=O)[C@@H](N)CSSC[C@@H](C(=O)O)NC1=O` (single isomer, unassigned), the metabolised at 2.5 h, 6.7 µM in data set [3] turned out to be 50%. The metabolised at 2.5 h, 3.3 µM in [4] worked out at 50%. This compound came in with an inhibition constant (Ki) in [1] of 2.5 µM.
On to `N=C(N)NCCC[C@@H]1NC(=O)C(CCCCN)NC(=O)CNC(=O)[C@@H](N)CSSC[C@@H](C(=O)O)NC(=O)[C@H](CCCNC(=N)N)NC1=O` (single isomer, unassigned), for which the inhibitory constant (Ki) in data set [1] was 3.5 µM.
Consider `C[C@@H]1NC(=O)[C@@H](CS)NC(=O)CNC(=O)[C@H](CO)NC(=O)[C@H](CCCCN)NC(=O)[C@H](CCCNC(=N)N)NC(=O)C(CCCCN)NC(=O)CNC1=O` (single isomer, unassigned), for which the remaining at 4 h in [6] turned out to be 50%. The metabolised at 2.5 h, 3.3 µM in data set [4] came to 25%. For the same compound, the results for the Ki in data set [1] and in data set [5] were 2.2 µM and more than 100 µM, respectively. Also, the Stability entry in [7] is “Stable”.
Take `CC(C)C[C@@H]1NC(=O)[C@H](CCCCN)NC(=O)C(Cc2ccc(O)cc2)NC(=O)CNC(=O)[C@@H](N)CSSC[C@@H](C(=O)O)NC1=O` (single isomer, unassigned): the inhibition entry in the data set on dengue virus type 2 is “inactive”. For the same compound, the figures for the inhibition constant (Ki) in [1] and in [5] were 12.5 µM and more than 100 µM, respectively.
Regarding H-CAGKRKSG-OH, the Stability result in data set [8] was “Stable”. In data set [1], this compound came in with a Ki of 42 µM.

One may read the Ki as a measure of affinity in units of concentration, obtained from inhibition or displacement. Read a low Ki as a stronger hold on the target.
